Measurements reported in ChEMBL document CHEMBL4014347, “Targeting Mycolic Acid Transport by Indole-2-carboxamides for the Treatment of Mycobacterium abscessus Infections” (J Med Chem, 2017).
Values after ≈ are worked out from the molar mass of the structure shown. Active and inactive are the calls of the source. The calls are words filed in the database; no cut-off is given here.

Assays:
[1] = system: Mycobacteroides abscessus; test: Antibacterial activity against Mycobacterium abscessus CIP104536 smooth variant expressing tdTomato infected in PMA activated THP-1 macrophages assessed as protection against […] infection after 4 days post treatment by microscopic method; type: functional
Outline: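 THP-1 macrophages, PMA-differentiated, infected with tdTomato-expressing M. abscessus, amikacin-treated and drug-exposed as in the CFU assay; at 96 h, bacteria-containing macrophages counted under fluorescence microscopy (4297 total cells) to give percentage of infected cells.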

[2] = system: Mycobacteroides abscessus; test: Antibacterial activity against Mycobacterium abscessus CIP104536 smooth variant assessed as reduction in viable colony forming unit at 8 ug/ml after 4 days by time-kill assay; type: functional
Outline: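 Set up as microdilution MIC plates in cation-adjusted Mueller−Hinton broth with smooth CIP 104536; serial dilutions plated after 0, 24, 48, 72 and 96 h of drug exposure; CFU counted after 4 days at 30 °C; mean of triplicate log10 values, representative of three independent experiments.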

[3] = system: Mycobacteroides abscessus; test: Antibacterial activity against Mycobacterium abscessus CIP104536 smooth variant infected in PMA activated THP-1 macrophages assessed as reduction in viable colony forming unit at 96 ug/ml measured upto 4 days post treatment by fluorescence microscopic method; type: functional
Outline: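 THP-1 cells in RPMI with 10% FBS, differentiated with 20 ng/mL PMA for 48 h at 37 °C; infected at MOI 1:2 for 2 h under 5% CO2; washed, 200 μg/mL amikacin for 1 h, washed; drug medium renewed daily; lysed in 1% Triton X100 at 0, 48, 96 h and plated for CFU; triplicates, two independent experiments.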

[4] = system: Mycobacteroides abscessus; test: Antibacterial activity against Mycobacterium abscessus CIP104536 after 3 to 5 days by two fold serial dilution method; type: functional
Outline: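 Broth microdilution per CLSI in cation-adjusted Mueller–Hinton broth; exponential-phase inoculum 5 × 10^6 CFU/mL; two-fold serial dilutions from highest concentration, solvent wells as control; 30 °C for 3−5 days; MIC read visually and confirmed by absorbance at 560 nm; triplicate on three independent occasions.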

[5] = system: Mycobacterium tuberculosis; test: Antibacterial activity against Mycobacterium tuberculosis by AlamarBlue assay; type: functional
Vero = test: Cytotoxicity against African green monkey Vero cells; type: cell-based; settings: Chlorocebus sabaeus
[6] = Selectivity index, ratio of IC50 for African green monkey Vero cells to MIC=<90 for Mycobacterium tuberculosis; type: toxicity; settings: read-out: Selectivity Index
[7] = Selectivity index, ratio of IC50 for African green monkey Vero cells to MIC for Mycobacterium abscessus CIP104536; type: toxicity; settings: read-out: Selectivity Index
[8] = system: Mycobacteroides abscessus; test: Antibacterial activity against CF patient derived Mycobacterium abscessus subsp. abscessus isolate 2524 rough variant after 3 to 5 days by two fold serial dilution method; type: functional
Outline: (§1)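 Broth microdilution in cation-adjusted Mueller−Hinton broth per CLSI; inoculum 5 × 10^6 CFU/mL of exponential-phase bacteria; two-fold serial dilutions, solvent-only wells as control; 30 °C for 3−5 days; MIC read visually and confirmed by absorbance at 560 nm; triplicate on three independent occasions.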

[9] = system: Mycobacteroides abscessus; test: Antibacterial activity against CF patient derived Mycobacterium abscessus subsp. abscessus isolate 2648 rough variant after 3 to 5 days by two fold serial dilution method; type: functional; outline: as §1
[10] = system: Mycobacteroides abscessus; test: Antibacterial activity against non CF patient derived Mycobacterium abscessus subsp. abscessus isolate 3022 rough variant after 3 to 5 days by two fold serial dilution method; type: functional; outline: as §1
[11] = system: Mycobacteroides abscessus; test: Antibacterial activity against CF patient derived Mycobacterium abscessus subsp. abscessus rough variant after 3 to 5 days by two fold serial dilution method; type: functional; outline: as §1
[12] = system: Mycobacteroides abscessus; test: Antibacterial activity against non CF patient derived Mycobacterium abscessus subsp. abscessus isolate CIP104536 smooth variant after 3 to 5 days by two fold serial dilution method; type: functional; outline: as §1
[13] = system: Mycobacteroides abscessus; test: Antibacterial activity against non CF patient derived Mycobacterium abscessus subsp. abscessus isolate CIP104536 rough variant after 3 to 5 days by two fold serial dilution method; type: functional; outline: as §1
[14] = system: Mycobacteroides abscessus; test: Antibacterial activity against CF patient derived Mycobacterium abscessus subsp. abscessus isolate 3321 smooth variant after 3 to 5 days by two fold serial dilution method; type: functional; outline: as §1
[15] = system: Mycobacteroides abscessus; test: Antibacterial activity against CF patient derived Mycobacterium abscessus subsp. abscessus isolate 1298 smooth variant after 3 to 5 days by two fold serial dilution method; type: functional; outline: as §1
[16] = system: Mycobacteroides abscessus; test: Antibacterial activity against non CF patient derived Mycobacterium abscessus subsp. abscessus isolate 2587 smooth variant after 3 to 5 days by two fold serial dilution method; type: functional; outline: as §1
[17] = system: Mycobacteroides abscessus; test: Antibacterial activity against CF patient derived Mycobacterium abscessus subsp. abscessus isolate 2069 smooth variant after 3 to 5 days by two fold serial dilution method; type: functional; outline: as §1
[18] = system: Mycobacteroides abscessus; test: Antibacterial activity against CF patient derived Mycobacterium abscessus subsp. abscessus smooth variant after 3 to 5 days by two fold serial dilution method; type: functional; outline: as §1
[19] = system: Mycobacteroides abscessus; test: Antibacterial activity against CF patient derived Mycobacterium abscessus subsp. massiliense isolate 210 rough variant after 3 to 5 days by two fold serial dilution method; type: functional; outline: as §1
[20] = system: Mycobacteroides abscessus; test: Antibacterial activity against Addison's disease patient derived Mycobacterium abscessus subsp. massiliense isolate CIP108297 rough variant after 3 to 5 days by two fold serial dilution method; type: functional; outline: as §1
[21] = system: Mycobacteroides abscessus; test: Antibacterial activity against Addison's disease patient derived Mycobacterium abscessus subsp. massiliense isolate CIP108297 smooth variant after 3 to 5 days by two fold serial dilution method; type: functional; outline: as §1
[22] = system: Mycobacteroides abscessus; test: Antibacterial activity against CF patient derived Mycobacterium abscessus subsp. massiliense isolate 111 smooth variant after 3 to 5 days by two fold serial dilution method; type: functional; outline: as §1
[23] = system: Mycobacteroides abscessus; test: Antibacterial activity against CF patient derived Mycobacterium abscessus subsp. massiliense isolate 212 smooth variant after 3 to 5 days by two fold serial dilution method; type: functional; outline: as §1
[24] = system: Mycobacteroides abscessus; test: Antibacterial activity against CF patient derived Mycobacterium abscessus subsp. massiliense isolate 185 smooth variant after 3 to 5 days by two fold serial dilution method; type: functional; outline: as §1
[25] = system: Mycobacteroides abscessus; test: Antibacterial activity against CF patient derived Mycobacterium abscessus subsp. massiliense isolate 140 smooth variant after 3 to 5 days by two fold serial dilution method; type: functional; outline: as §1
[26] = system: Mycobacteroides abscessus; test: Antibacterial activity against CF patient derived Mycobacterium abscessus subsp. massiliense isolate 100 smooth variant after 3 to 5 days by two fold serial dilution method; type: functional; outline: as §1
[27] = system: Mycobacteroides abscessus; test: Antibacterial activity against CF patient derived Mycobacterium abscessus subsp. massiliense isolate 107 smooth variant after 3 to 5 days by two fold serial dilution method; type: functional; outline: as §1
[28] = system: Mycobacteroides abscessus; test: Antibacterial activity against CF patient derived Mycobacterium abscessus subsp. massiliense isolate 122 smooth variant after 3 to 5 days by two fold serial dilution method; type: functional; outline: as §1
[29] = system: Mycobacteroides abscessus; test: Antibacterial activity against CF patient derived Mycobacterium abscessus subsp. massiliense isolate 120 smooth variant after 3 to 5 days by two fold serial dilution method; type: functional; outline: as §1
[30] = Antibacterial activity against non CF patient derived Mycobacterium abscessus subsp. bolletii isolate 19 rough variant after 3 to 5 days by two fold serial dilution method; type: functional; settings: Mycobacteroides abscessus; outline: as §1
[31] = Antibacterial activity against CF patient derived Mycobacterium abscessus subsp. bolletii isolate 108 rough variant after 3 to 5 days by two fold serial dilution method; type: functional; settings: Mycobacteroides abscessus; outline: as §1
[32] = Antibacterial activity against non CF patient derived Mycobacterium abscessus subsp. bolletii isolate 17 smooth variant after 3 to 5 days by two fold serial dilution method; type: functional; settings: Mycobacteroides abscessus; outline: as §1
[33] = Antibacterial activity against CF patient derived Mycobacterium abscessus subsp. bolletii isolate 97 smooth variant after 3 to 5 days by two fold serial dilution method; type: functional; settings: Mycobacteroides abscessus; outline: as §1
[34] = Antibacterial activity against CF patient derived Mycobacterium abscessus subsp. bolletii isolate 114 smooth variant after 3 to 5 days by two fold serial dilution method; type: functional; settings: Mycobacteroides abscessus; outline: as §1
[35] = Antibacterial activity against CF patient derived Mycobacterium abscessus subsp. bolletii isolate 116 smooth variant after 3 to 5 days by two fold serial dilution method; type: functional; settings: Mycobacteroides abscessus; outline: as §1
[36] = Antibacterial activity against CF patient derived Mycobacterium abscessus subsp. bolletii isolate 112 rough variant after 3 to 5 days by two fold serial dilution method; type: functional; settings: Mycobacteroides abscessus; outline: as §1
[37] = Antibacterial activity against Mycobacterium abscessus subsp. bolletii isolate CIP108541 smooth variant after 3 to 5 days by two fold serial dilution method; type: functional; settings: Mycobacteroides abscessus; outline: as §1
[38] = system: Mycobacteroides abscessus; test: Antibacterial activity against Mycobacterium abscessus CIP104536 smooth variant assessed as reduction in viable colony forming unit at […] after 4 days by time-kill assay; type: functional
[39] = system: Mycobacteroides abscessus; test: Antibacterial activity against Mycobacterium abscessus CIP_OK4-10 harboring MAB_4508 g925c/A309P mutant after 3 to 5 days by two fold serial dilution method; type: functional; outline: as §1
[40] = system: Mycobacteroides abscessus; test: Antibacterial activity against Mycobacterium abscessus CIP_PIPD1 harboring MAB_4508 g925c/A309P mutant after 3 to 5 days by two fold serial dilution method; type: functional; outline: as §1
[41] = system: Mycobacteroides abscessus; test: Antibacterial activity against Mycobacterium abscessus CIP104536 smooth variant harboring pMV261 MAB_4508 wild type at 0.5 to 1 ug/ml after 3 days; type: functional
Outline: (§2)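 M. abscessus overexpressing wild-type or A309P MAB_4508 from pMV261 plated on 7H10 agar with 10% OADC containing drug; plates incubated at 30 °C for 3 days before growth inspection.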

[42] = system: Mycobacteroides abscessus; test: Antibacterial activity against Mycobacterium abscessus CIP104536 smooth variant harboring pMV261 MAB_4508_A309P mutant at 0.5 to 1 ug/ml after 3 days; type: functional; outline: as §2
[43] = system: Mycobacteroides abscessus; test: Inhibition of MmpL3 in Mycobacterium abscessus CIP104536 smooth variant assessed as reduction in trehalose dimycolate synthesis up to 6.2 ug/ml preincubated for 1 hr followed by [14C]acetic acid addition measured after 2 hrs by TLC based autoradiography analysis
Outline: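 Exponential cultures in 7H9 with OADC exposed to increasing drug concentrations for 1 h at 37 °C with agitation, then labelled with 1 μCi/mL [14C]acetate (56 mCi/mmol) for 2 h; apolar lipids (TMM, TDM) run on TLC in chloroform/methanol/water 40:8:1; MAME and arabinogalactan-bound mycolates in petroleum ether/acetone 95:5; autoradiography.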

[44] = system: Mycobacterium tuberculosis; test: Inhibition of C-terminal His-tagged Mycobacterium tuberculosis Ag85C expressed in Escherichia coli C41 (DE3) at 2.5 to 50 uM after 1 hr by resorufin butyrate-based fluorescence assay
Outline: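 Purified Ag85C mycolyltransferase activity measured with the fluorescent probe resorufin butyrate; compounds tested at 2.5 to 50 μM.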

For C[C@@H](O)[C@H]1C(=O)N2C(C(=O)O)=C(SCCNC=N)C[C@H]12, the Activity [1] was “Active”, the Activity [2] was “Active” and the Activity [3] was “Active”.

With O=C(NC1CCCCCC1)c1cc2ccc(Br)cc2[nH]1 the MIC [4] was 0.125 µg/mL (≈ 0.373 µM), the “MIC=<90” value [5] was 0.0313 µg/mL (≈ 0.0934 µM) and the IC50 (Vero) was no less than 64 µg/mL. It also gave a selectivity ratio [6] of no less than 2050, a selectivity ratio [7] of no less than 512 and an MIC [8] of 0.125 µg/mL (≈ 0.373 µM). For the same compound, the MIC [9] was 0.125 µg/mL (≈ 0.373 µM), the MIC [10] was 0.125 µg/mL (≈ 0.373 µM) and the MIC [11] was 0.125 µg/mL (≈ 0.373 µM). The MIC [12] was 0.125 µg/mL (≈ 0.373 µM), the MIC [13] was 0.0625 µg/mL (≈ 0.186 µM) and the MIC [14] was 0.125 µg/mL (≈ 0.373 µM). For the same compound, the MIC [15] was 0.125 µg/mL (≈ 0.373 µM), the MIC [16] was 0.25 µg/mL (≈ 0.746 µM) and the MIC [17] was 0.125 µg/mL (≈ 0.373 µM). It also gave an MIC [18] of 0.125 µg/mL (≈ 0.373 µM), an MIC [19] of 0.125 µg/mL (≈ 0.373 µM) and an MIC [20] of 0.125 µg/mL (≈ 0.373 µM). The MIC [21] was 0.25 µg/mL (≈ 0.746 µM), the MIC [22] was 0.125 µg/mL (≈ 0.373 µM) and the MIC [23] was 0.125 µg/mL (≈ 0.373 µM). For the same compound, the MIC [24] was 0.125 µg/mL (≈ 0.373 µM), the MIC [25] was 0.125 µg/mL (≈ 0.373 µM) and the MIC [26] was 0.125 µg/mL (≈ 0.373 µM). It also gave an MIC [27] of 0.25 µg/mL (≈ 0.746 µM), an MIC [28] of 0.125 µg/mL (≈ 0.373 µM) and an MIC [29] of 0.125 µg/mL (≈ 0.373 µM). It also gave an MIC [30] of 0.125 µg/mL (≈ 0.373 µM), an MIC [31] of 0.5 µg/mL (≈ 1.49 µM) and an MIC [32] of 0.125 µg/mL (≈ 0.373 µM). It also gave an MIC [33] of 0.25 µg/mL (≈ 0.746 µM), an MIC [34] of 0.125 µg/mL (≈ 0.373 µM) and an MIC [35] of 1 µg/mL (≈ 2.98 µM). For the same compound, the MIC [36] was 0.0625 µg/mL (≈ 0.186 µM), the MIC [37] was 0.125 µg/mL (≈ 0.373 µM) and the Activity [38] was “Active”. For the same compound, the MIC [39] was 32 µg/mL (≈ 95.5 µM), the MIC [40] was 32 µg/mL (≈ 95.5 µM) and the Activity [41] was “Active”. The Activity [42] was “inactive”, the inhibition [43] was “Dose-dependent effect” and the inhibition [44] was “inactive”.
